Source: ChEMBL document CHEMBL4007461, “Synthesis, Antiviral Potency, in Vitro ADMET, and X-ray Structure of Potent CD4 Mimics as Entry Inhibitors That Target the Phe43 Cavity of HIV-1 gp120” (J Med Chem, 2017)

What was measured:
[1] = (§1) Cytotoxicity against human TZM-bl cells incubated for 3 days by XTT assay; assay type: cell-based; conditions: TZM-bl cells
Method in brief: (§2)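 TZM-bl cells, 1 x 10^4/well, cultured overnight at 37 °C. Compounds added at graded concentrations for three days.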

[2] = system: Human immunodeficiency virus 1; test: Antiviral activity against X4 tropic HIV1 HXB2 infected in human TZM-bl cells pretreated with virus for 30 mins followed by 3 days incubation with cells by luciferase reporter gene based single cycle infection assay; assay type: functional, cell-based
Method in brief: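 TZM-bl cells (1 x 10^4/well) were cultured overnight at 37 °C. HXB2-Env pseudovirus was preincubated 30 min with graded compound concentrations, then added to the cells for 3 days. Cells were washed and lysed, and luciferase was read. IC50 came from percent inhibition.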

[3] = (§3) Cytotoxicity against human MT2 cells incubated for 4 days by XTT assay; assay type: cell-based; conditions: MT2 cells
Method in brief: (§4)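 Run alongside the MT-2 multicycle infection assay. Compound at graded concentrations mixed with an equal volume of MT-2 cells (10^5 cells/ml). Medium replaced next day and culture continued four days.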

[4] = system: Human immunodeficiency virus 1; test: Antiviral activity against HIV1 3B infected in human MT2 cells assessed as inhibition of p24 antigen production pretreated with virus for 30 mins followed by 4 days incubation with cells by sandwich ELISA based multicycle infection assay; assay type: functional, cell-based
Method in brief: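 MT-2 cells were infected with HIV-1 IIIB at 100 TCID50 and preincubated 30 min with graded compound concentrations. Medium was replaced next day. Supernatants were collected 4 days post-infection, lysed with equal volume 5% Triton X-100, and p24 was measured by sandwich ELISA. IC50 came from percent inhibition of p24.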

TZM = test: as §1; assay type: cell-based; conditions: tzm, 72 h; method in brief: as §2
MT2 = test: as §3; assay type: cell-based; conditions: mt2, 96 h, 96 h; method in brief: as §4
[5] = Human immunodeficiency virus 1, HXB2, TZM-bl
[6] = Human immunodeficiency virus 1, 3B, MT2

Compound | CC50 at 72 h [1] [µM] | IC50 [2, 5] [µM] | CC50 at 96 h [3] [µM] | IC50 [4, 6] [µM] | CC50 (TZM) [µM] | CC50 (MT2) [µM] | IC50 [4] [µM] | IC50 [2] [µM]
NCC(NC(=O)c1ccc(-c2ccc(Cl)c(F)c2)[nH]1)c1ncc(CO)s1 (stereo in doubt; 82A) | 37.4 | 1.1 | 32 | 0.94 |  |  |  | 
Cc1nc(C(CCN(C)C)NC(=O)c2ccc(-c3cccc(Cl)c3)[nH]2)sc1CO (stereo in doubt; 67A) | 29.4 | 10.4 | 26 | 13.8 |  |  |  | 
Cc1nc(C(CN)NC(=O)c2cnc(-c3ccc(Cl)cc3)[nH]2)sc1CO (centres undefined) | > 51 | > 51 | > 51 | > 26 |  |  |  | 
CNCC(NC(=O)c1ccc(-c2ccc(Cl)c(F)c2)[nH]1)c1ncc(CO)s1 (stereo in doubt; 86A) | 17.4 | 1.4 | 18.4 | 3.9 |  |  |  | 
Cc1nc(C(CN)NC(=O)c2ccc(-c3ccc(F)c(F)c3)[nH]2)sc1CO (stereo in doubt; 25A) | 57.3 | 3.4 | 61.2 | 6 |  |  |  | 
COc1cc(C(=O)NC(CN)c2nc(C)c(CO)s2)[nH]c1-c1ccc(Cl)cc1 (stereo in doubt; 29A) | 25.4 | 22.2 | 25 | > 24 |  |  |  | 
CNCCC(NC(=O)c1ccc(-c2cccc(Cl)c2)[nH]1)c1nc(C)c(CO)s1 (stereo in doubt; 64A) | 23 | 6.3 | 25.1 | 7.8 |  |  |  | 
Cc1ccc(-c2ccc(C(=O)NC(CN(C)C)c3nc(C)c(CO)s3)[nH]2)cc1F (centres undefined) | > 40 | > 40 | > 40 | > 20 |  |  |  | 
NCC(NC(=O)c1ccc(-c2ccc(Cl)cc2)[nH]1)c1ncc(CO)s1 (stereo in doubt; 81A) | 38 | 1.3 | 35.6 | 1.4 |  |  |  | 
CNCC(NC(=O)c1ccc(-c2ccc(Cl)cc2)[nH]1)c1nc(C)c(CO)s1 (stereo in doubt; 41B) |  |  |  |  | 31.7 | 26.4 | 3.1 | 
CNCCC(NC(=O)c1ccc(-c2ccc(F)c(C)c2)[nH]1)c1nc(C)c(CO)s1 (stereo in doubt; 66A) | 38.9 | 4.1 | 25.9 | 4.1 |  |  |  | 
CNCC(NC(=O)c1ccc(-c2ccc(Cl)c(F)c2)[nH]1)c1nc(C)c(CO)s1 (stereo in doubt; 42B) |  |  |  |  | 21.3 | 18.1 | 2 | 
Cc1nc(C(CCN)NC(=O)c2ccc(-c3ccc(F)c(Cl)c3)[nH]2)sc1CO (stereo in doubt; 62A) | 25.5 | 6.6 | 25.1 | 7.8 |  |  |  | 
Cc1nc(C(CN)NC(=O)c2ncc(-c3ccc(Cl)cc3)[nH]2)sc1CO (stereo in doubt; 30B) |  |  |  |  |  |  |  | 35
Cc1nc(C(CN)NC(=O)c2ncc(-c3ccc(Cl)cc3)[nH]2)sc1CO (stereo in doubt; 30A) | > 51 | 51 | > 51 | > 26 |  |  |  | 
NCC(NC(=O)c1ccc(-c2cc(F)c(Cl)c(F)c2)[nH]1)c1ncc(CO)s1 (stereo in doubt; 84B) |  |  |  |  | 20.6 | 17.4 | 0.97 | 
Cc1nc(C(CN)NC(=O)c2ccc(-c3ccc(Cl)cc3)n2C)sc1CO (stereo in doubt; 26A) | 36.7 | 25.8 | 26.6 | > 25 |  |  |  | 
Cc1cc(C(=O)NC(CN)c2nc(C)c(CO)s2)[nH]c1-c1ccc(Cl)cc1 (stereo in doubt; 28B) |  |  |  |  | 5.2 | 4.1 | 6.1 | 

Compound | CC50 at 72 h [1] [µM] | IC50 [2, 5] [µM] | CC50 at 96 h [3] [µM] | IC50 [4, 6] [µM] | CC50 (TZM) [µM] | CC50 (MT2) [µM] | IC50 [4] [µM] | IC50 [2] [µM]
Cc1nc(C(CN(C)C)NC(=O)c2ccc(-c3ccc(Cl)c(F)c3)[nH]2)sc1CO (stereo in doubt; 45A) | > 40 | 16.7 | > 40 | > 20 |  |  |  | 
COc1cc(C(=O)NC(CN)c2nc(C)c(CO)s2)[nH]c1-c1ccc(Cl)cc1 (stereo in doubt; 29B) |  |  |  |  | 16.4 | 15.7 |  | 16.9
COc1ccc(-c2ccc(C(=O)NC(CN)c3ncc(CO)s3)[nH]2)cc1OC (centres undefined) | > 50 | > 50 | > 50 | > 50 |  |  |  | 
Cc1cc(-c2ccc(C(=O)NC(CCN)c3nc(C)c(CO)s3)[nH]2)ccc1F (stereo in doubt; 63A) | 33 | 5.7 | 35.8 | 1.8 |  |  |  | 
Cc1nc(C(CN(C)C)NC(=O)c2ccc(-c3ccc(Cl)c(F)c3)[nH]2)sc1CO (stereo in doubt; 45B) |  |  |  |  |  |  | 19.2 | 19
Cc1nc(C(CN)NC(=O)c2ccc(-c3ccc(Cl)cc3)n2C)sc1CO (stereo in doubt; 26B) |  |  |  |  | 35.8 | 32.1 |  | 26
CNCC(NC(=O)c1ccc(-c2ccc(C)c(F)c2)[nH]1)c1nc(C)c(CO)s1 (stereo in doubt; 43A) | 33.5 |  | 34.4 | 1.1 |  |  |  | 
Cc1nc(C(CCN(C)C)NC(=O)c2ccc(-c3ccc(F)c(Cl)c3)[nH]2)sc1CO (stereo in doubt; 68A) | 21.3 | 1.5 | 19.1 | 3.7 |  |  |  | 
Cc1cc(-c2ccc(C(=O)NC(CCN(C)C)c3nc(C)c(CO)s3)[nH]2)ccc1F (stereo in doubt; 69A) | 23.7 |  | 25.1 | 2.1 |  |  |  | 1.9
Cc1cc(-c2ccc(Cl)cc2)[nH]c1C(=O)NC(CN)c1nc(C)c(CO)s1 (stereo in doubt; 27A) | 26.4 | 1.1 | 20.2 | 3.9 |  |  |  | 
Cc1nc(C(CN)NC(=O)c2ccc(-c3ccc(F)c(F)c3)[nH]2)sc1CO (stereo in doubt; 25B) |  |  |  |  | 58.6 | 64.6 | 4.8 | 
CNCC(NC(=O)c1ccc(-c2ccc(Cl)c(F)c2)[nH]1)c1nc(C)c(CO)s1 (stereo in doubt; 42A) | 20.6 | 1.6 | 21.7 | 2.4 |  |  |  | 
CNCC(NC(=O)c1ccc(-c2ccc(Cl)cc2)[nH]1)c1nc(C)c(CO)s1 (stereo in doubt; 41A) | 28.4 |  | 27.2 | 5.5 |  |  |  | 
Cc1nc(C(CN(C)C)NC(=O)c2ccc(-c3ccc(Cl)cc3)[nH]2)sc1CO (centres undefined) | > 40 | > 40 | > 40 | > 40 |  |  |  | 
CNCC(NC(=O)c1ccc(-c2ccc(C)c(F)c2)[nH]1)c1ncc(CO)s1 (stereo in doubt; 87A) | 22.3 | 2 | 26.6 |  |  |  | 4.4 | 
Cc1ccc(-c2ccc(C(=O)NC(CN)c3ncc(CO)s3)[nH]2)cc1F (stereo in doubt; 83A) | 39.2 |  | 35.2 |  |  |  | 1.6 | 
CNCC(NC(=O)c1ccc(-c2cc(F)c(Cl)c(F)c2)[nH]1)c1ncc(CO)s1 (stereo in doubt; 88A) | 10.4 | 0.36 | 14 | 0.36 |  |  |  | 
CNCCC(NC(=O)c1ccc(-c2ccc(F)c(Cl)c2)[nH]1)c1nc(C)c(CO)s1 (stereo in doubt; 65A) | 22 |  | 22.6 | 3.9 |  |  |  | 1.5
